# Measured values from ChEMBL document CHEMBL4725371, “A Novel Redox Modulator Induces a GPX4-Mediated Cell Death That Is Dependent on Iron and Reactive Oxygen Species” (J Med Chem, 2020).
# The source made the active and inactive calls. The rule behind the calls is not given here.
# Assays:
# MIA PaCa-2 [1] = experiment: Induction of reactive oxygen species in human MIA PaCa-2 cells at 5 to 10 uM measured up to 4 hrs by CM-H2DCFDA dye based fluorescence assay; format: functional, cell-based; conditions: dose microM 5-10, time hrs <=4, TDE = time-dependent effect
# Summary of the method: (§1)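 1.8 × 10⁴ cells per well were attached overnight, then loaded with 10 μM CM-H2DCFDA in HBSS for 40 min at 37 °C and washed. Compounds were added in HBSS. Fluorescence was read at Ex 483 / Em 530 nm. TBHP was the positive control. NAC at 3 mM was used where stated.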
# PANC-1 [2] = experiment: Induction of reactive oxygen species in human PANC-1 cells at 10 uM measured after 1 hr by CM-H2DCFDA dye based fluorescence assay; format: functional, cell-based; summary of the method: as §1
# MIA PaCa-2 [3] = experiment: Inhibition of colony formation in human MIA PaCa-2 cells at 0.375 to 0.75 uM measured after 7 to 9 days in presence of GPX4 inhibitor RSL3 by crystal violet staining based assay; format: functional, cell-based; conditions: dose microM 0.375-0.75, time day 7-9
# Summary of the method: (§2)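 Cells seeded overnight in 96-well plates at 300 cells/well (MIA PaCa-2) or 600 cells/well (BxPC-3), in RPMI 1640 with 10% FBS. Inhibitor added 1 h before compound, then continuous exposure for 7–9 days until control wells were 80–90% confluent. Stained with 0.05% crystal violet for 30 min, imaged after overnight drying and quantified.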
# MIA PaCa-2 [4] = experiment: Down regulation of LRPPRC expression in human MIA PaCa-2 cells at 3 times IC50 measured after 4 hrs in presence of NQO1 inhibitor dicoumarol by proteomics analysis; format: functional, cell-based
# PANC-1 [5] = experiment: Down regulation of LRPPRC expression in human PANC-1 cells at 3 times IC50 measured after 1 to 24 hrs by proteomics analysis; format: functional, cell-based; conditions: time hrs 1-24
# [6] = Drug metabolism in mouse plasma assessed as 7-hydroxy-6-[4-(4-methylpiperazin-1-yl)anilino]-6,7-dihydroquinazoline-5,8-dione formation at 500 uM measured after 0.5 hrs by LC-MS/MS analysis; format: ADME, cell-free
# Summary of the method: (§3)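 Compound (500 μM DMSO stock, 1 μL per 500 μL) was incubated in pooled mouse plasma. Samples were taken at 0.5 h and metabolites identified by LC-MS/MS.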
# MIA PaCa-2 [7] = experiment: Down regulation of PNPT1 expression in human MIA PaCa-2 cells at 3 times IC50 measured after 4 hrs in presence of NAC by proteomics analysis; format: functional, cell-based
# [8] = Toxicity in CD-1 mouse assessed as death at 10 mg/kg, iv; format: organism-based; conditions: in vivo
# Summary of the method: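 CD-1 mice given a single IV injection at 10 mg/kg, three mice per group. Blood was drawn into heparinized pipettes at 0.5, 2, 4 and 7 h for plasma LC-MS/MS. Deaths were noted over the course of the study.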
# PANC-1 [9] = experiment: Down regulation of PNPT1 expression in human PANC-1 cells at 3 times IC50 measured after 1 to 24 hrs by proteomics analysis; format: functional, cell-based; conditions: time hrs 1-24
# [10] = Plasma concentration in CD-1 mouse at 20 mg/kg, po measured after 7 hrs by LC-MS/MS analysis; format: ADME, organism-based
# Summary of the method: (§4)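 CD-1 mice dosed IP at 10 mg/kg or PO at 20 mg/kg, n=2 per route. Blood taken with heparinized pipettes at 0.5, 2, 4 and 7 h and spun at 15,000 rpm for 10 min. Plasma stored at −80 °C, then measured by LC-MS/MS.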
# [11] = Plasma concentration in CD-1 mouse at 10 mg/kg, ip measured after 7 hrs by LC-MS/MS analysis; format: ADME, organism-based; summary of the method: as §4
# PANC-1 [12] = experiment: Synergistic inhibition of colony formation in human PANC-1 cells at 0.125 to 0.5 uM measured after 24 hrs in presence of napabucasin by crystal violet staining based assay; format: functional, cell-based; conditions: dose microM 0.125-0.5, time 24.0 hrs
# Summary of the method: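 Colony formation in 96-well plates seeded at 300 (MIA PaCa-2) or 600 (PANC-1) cells/well. Napabucasin, As2O3 or olaparib added 1 h before test compound; drugs on cells 24 h. Plates kept until controls were 80–90% confluent (7–9 days), then stained with 0.05% crystal violet and quantified. Synergy scored by HSA and Bliss models.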
# MIA PaCa-2 [13] = experiment: Induction of ferroptosis in human MIA PaCa-2 cells assessed as increase in lipid peroxidation measured after 24 hrs by C11-BODIPY dye based fluorescence assay; format: functional, cell-based
# Summary of the method: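 MIA PaCa-2 cells were treated for the set time, then given 10 μM C11-BODIPY for 30 min at 37 °C and washed. Fluorescence was read at 581/591 nm (reduced dye) and 488/510 nm (oxidized dye). The intensity ratio was compared by unpaired t-test.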
# MIA PaCa-2 [14] = experiment: Inhibition of colony formation in human MIA PaCa-2 cells at 0.4 to 0.8 uM measured after 7 to 9 days in presence of iron chelator deferasirox by crystal violet staining based assay; format: functional, cell-based; conditions: dose microM 0.4-0.8, time day 7-9; summary of the method: as §2
# MIA PaCa-2 [15] = experiment: Down regulation of LRPPRC expression in human MIA PaCa-2 cells at 1.2 uM measured after 24 hrs by proteomics analysis; format: functional, cell-based
# Summary of the method: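 MIA PaCa-2 cells were treated with 1.2 μM compound or DMSO for 24 h and lysed in RIPA buffer. 75 μg protein per sample was run in duplicate by TMT10plex-labelled proteomics. Abundance ratio was taken as treatment over control. Changes of at least 1.5-fold at FDR < 0.05 were scored.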
# MIA PaCa-2 [16] = experiment: Inhibition of colony formation in human MIA PaCa-2 cells at 0.5 uM measured after 7 to 9 days in presence of iron chelator deferoxamine by crystal violet staining based assay; format: functional, cell-based; conditions: time day 7-9; summary of the method: as §2
# MIA PaCa-2 [17] = experiment: Down regulation of PNPT1 expression in human MIA PaCa-2 cells at 3 times IC50 measured after 4 hrs in presence of NQO1 inhibitor dicoumarol by proteomics analysis; format: functional, cell-based
# MIA PaCa-2 [18] = experiment: Inhibition of colony formation in human MIA PaCa-2 cells at 0.4 to 0.8 uM measured after 7 to 9 days in presence of ferroptosis inhibitor ferrostatin-1 by crystal violet staining based assay; format: functional, cell-based; conditions: dose microM 0.4-0.8, time day 7-9; summary of the method: as §2
# MIA PaCa-2 [19] = experiment: Induction of reactive oxygen species in human MIA PaCa-2 cells assessed as reduction in GSH to GSSG ratio at 1.5 to 6 uM measured after 2 to 4 hrs by GSH/GSSG-glo assay; format: functional, cell-based; conditions: dose microM 1.5-6, time hrs 2-4
# Summary of the method: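 GSH/GSSG-Glo luminescent assay: 15,000–20,000 MIA PaCa-2 cells per well, attached overnight, treated 2 h and 4 h. Cells were lysed with total or oxidized glutathione reagent, then luciferin generation (30 min, room temperature) and detection reagents added. Luminescence was read after 15 min. Ratio was computed from net RLU as (total − GSSG)/(GSSG/2).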
# [20] = Drug metabolism in mouse plasma assessed as 6-[4-[(2R)-2-hydroxy-4-methyl-piperazin-1-yl]anilino]quinazoline-5,8-dione formation at 500 uM measured after 0.5 hrs by LC-MS/MS analysis; format: ADME, cell-free; summary of the method: as §3
# MIA PaCa-2 [21] = experiment: Down regulation of PNPT1 expression in human MIA PaCa-2 cells at 3 times IC50 measured after 4 hrs by proteomics analysis; format: functional, cell-based
# MIA PaCa-2 [22] = experiment: Induction of reactive oxygen species in human MIA PaCa-2 cells at 10 uM measured after 1 hr by CM-H2DCFDA dye based fluorescence assay; format: functional, cell-based; summary of the method: as §1
smiles,measurement,setting,value
CN1CCN(c2ccc(NC3=CC(=O)c4ncncc4C3=O)cc2)CC1,Activity,MIA PaCa-2 [1],Tde
same,Activity,PANC-1 [2],Active
same,inhibition,MIA PaCa-2 [3],inactive
same,Activity,MIA PaCa-2 [4],inactive
same,Activity,PANC-1 [5],inactive
same,Drug metabolism,[6],Metabolite_Detected
same,Activity,MIA PaCa-2 [7],Active
same,Activity,[8],Toxic
same,Activity,PANC-1 [9],inactive
same,concentration at 7 h,[10],23.3 ng/mL
same,concentration at 7 h,[11],4.5 ng/mL
same,inhibition,PANC-1 [12],Active
same,Activity,MIA PaCa-2 [13],Dose-dependent effect
same,inhibition,MIA PaCa-2 [14],inactive
same,Activity,MIA PaCa-2 [15],Active
same,inhibition,MIA PaCa-2 [16],inactive
same,Activity,MIA PaCa-2 [17],inactive
same,inhibition,MIA PaCa-2 [18],Active
same,Activity,MIA PaCa-2 [19],Active
same,Drug metabolism,[20],Metabolite_Detected
same,Activity,MIA PaCa-2 [21],Active
same,Activity,MIA PaCa-2 [22],Active
